Laboratory results reported in ChEMBL document CHEMBL3808376, “Iminolactones as tools for inversion of the absolute configuration of α-amino acids and as inhibitors of cancer cell proliferation” (Eur J Med Chem, 2016).

Key:
[1] = Antiproliferative activity against human PC3 cells after 48 hrs by Sulforhodamine B assay; format: functional, cell-based; settings: PC-3, 48 h
How it was run: (§1)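 Cancer lines from the National Cancer Institute (murine leukemic EL4, human breast MCF7, human prostate PC3), in a standard high-flux screening format. Cells incubated with compound at several concentrations, 37 °C for 48 h. Trichloroacetic acid fixation, sulforhodamine B staining, absorbance read at 490 nm. IC50 reported as mean SD of three experiments.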

[2] = Antiproliferative activity against mouse NIH/3T3 cells after 48 hrs by Sulforhodamine B assay; format: cell-based; settings: NIH3T3, 48 h
[3] = Antiproliferative activity against mouse McCoy cells after 48 hrs by Sulforhodamine B assay; format: cell-based
[4] = Antiproliferative activity against human MCF10A cells after 48 hrs by Sulforhodamine B assay; format: cell-based; settings: MCF-10A
MCF7 = assay: Antiproliferative activity against human MCF7 cells after 48 hrs by Sulforhodamine B assay; format: functional, cell-based; settings: MCF7, 48 h; how it was run: as §1
EL4 = assay: Antiproliferative activity against mouse EL4 cells after 48 hrs by Sulforhodamine B assay; format: functional, cell-based; settings: EL4, 48 h; how it was run: as §1

CC(C)(C)OC(=O)CC[C@@H]1N=C2C[C@@H]3C[C@@H](C3(C)C)[C@]2(C)OC1=O
IC50 [1]: 42 µM | IC50 [2]: > 1000 µM | IC50 [3]: > 1000 µM | IC50 [4]: > 1000 µM | IC50 (MCF7): 40 µM | IC50 (EL4): 36 µM

CC1(C)N=C2C[C@H]3C[C@H](C3(C)C)[C@@]2(C)OC1=O
IC50 [1]: 166 µM | IC50 [2]: > 2000 µM | IC50 [3]: > 2000 µM | IC50 [4]: > 2000 µM | IC50 (MCF7): 162 µM | IC50 (EL4): 149 µM

CC(C)(C)OC(=O)NCCCC[C@@H]1N=C2C[C@@H]3C[C@@H](C3(C)C)[C@]2(C)OC1=O
IC50 [1]: 18 µM | IC50 [2]: > 800 µM | IC50 [3]: > 800 µM | IC50 [4]: > 800 µM | IC50 (MCF7): 17 µM | IC50 (EL4): 15 µM

C[C@@]12CCCC[C@H]1CC[C@@H]1OC(=O)[C@H](Cc3c[nH]c4ccccc34)N=C12
IC50 [1]: 83 µM | IC50 [2]: > 1500 µM | IC50 [3]: > 1500 µM | IC50 [4]: > 1500 µM | IC50 (MCF7): 77 µM | IC50 (EL4): 71 µM

CC(C)(C)OC(=O)NCCC[C@@H]1N=C2C[C@@H]3C[C@@H](C3(C)C)[C@]2(C)OC1=O
IC50 [1]: 6.6 µM | IC50 [2]: > 1200 µM | IC50 [3]: > 1200 µM | IC50 [4]: > 1200 µM | IC50 (MCF7): 6.3 µM | IC50 (EL4): 4.1 µM

CC1(C)[C@H]2CC[C@]1(C)[C@H]1OC(=O)[C@H](Cc3ccccc3)N=C21
IC50 [1]: 160 µM

CC(C)(C)OC(=O)n1cnc(C[C@H]2N=C3C[C@H]4C[C@H](C4(C)C)[C@@]3(C)OC2=O)c1
IC50 [1]: 147 µM | IC50 [2]: > 1300 µM | IC50 [3]: > 1300 µM | IC50 [4]: > 1300 µM | IC50 (MCF7): 142 µM | IC50 (EL4): 139 µM

C[C@@]12CCCC[C@H]1CC[C@@H]1OC(=O)CN=C12
IC50 [1]: 13 µM | IC50 [2]: > 2000 µM | IC50 [3]: > 2000 µM | IC50 [4]: > 2000 µM | IC50 (MCF7): 11 µM | IC50 (EL4): 7.7 µM

C[C@H]1N=C2C[C@H]3C[C@H](C3(C)C)[C@@]2(C)OC1=O
IC50 [1]: 42 µM | IC50 [2]: > 1800 µM | IC50 [3]: > 1800 µM | IC50 [4]: > 1800 µM | IC50 (MCF7): 38 µM | IC50 (EL4): 27 µM

CC1(C)[C@@H]2CC3=N[C@@H](CCC(=O)O)C(=O)O[C@@]3(C)[C@H]1C2
IC50 [1]: 42 µM | IC50 [2]: > 1200 µM | IC50 [3]: > 1200 µM | IC50 [4]: > 1200 µM | IC50 (MCF7): 38 µM | IC50 (EL4): 36 µM

CC(C)(C)OC(=O)NCCC[C@H]1N=C2C[C@H]3C[C@H](C3(C)C)[C@@]2(C)OC1=O
IC50 [1]: 60 µM | IC50 [2]: > 1500 µM | IC50 [3]: > 1500 µM | IC50 [4]: > 1500 µM | IC50 (MCF7): 56 µM | IC50 (EL4): 48 µM

C[C@H]1N=C2[C@H](CC[C@@H]3CCCC[C@@]23C)OC1=O
IC50 [1]: 57 µM | IC50 [2]: > 2000 µM | IC50 [3]: > 2000 µM | IC50 [4]: > 2000 µM | IC50 (MCF7): 57 µM | IC50 (EL4): 53 µM

O=C1O[C@H]2CCc3ccccc3C2=N[C@H]1Cc1ccccc1
IC50 [1]: 45 µM | IC50 [2]: > 1000 µM | IC50 [3]: > 1000 µM | IC50 [4]: > 1000 µM | IC50 (MCF7): 41 µM | IC50 (EL4): 39 µM

CC1(C)[C@H]2CC3=N[C@H](CCC(=O)O)C(=O)O[C@]3(C)[C@@H]1C2
IC50 [1]: 38 µM | IC50 [2]: > 1200 µM | IC50 [3]: > 1200 µM | IC50 [4]: > 1200 µM | IC50 (MCF7): 34 µM | IC50 (EL4): 30 µM

CC(C)(C)OC(=O)NCCCC[C@H]1N=C2C[C@H]3C[C@H](C3(C)C)[C@@]2(C)OC1=O
IC50 [1]: 15.9 µM | IC50 [2]: > 1300 µM | IC50 [3]: > 1300 µM | IC50 [4]: > 1300 µM | IC50 (MCF7): 15.3 µM | IC50 (EL4): 14.5 µM

CC1(C)[C@@H]2CC3=NCC(=O)O[C@@]3(C)[C@H]1C2
IC50 [1]: 43 µM | IC50 [2]: > 900 µM | IC50 [3]: > 900 µM | IC50 [4]: > 900 µM | IC50 (MCF7): 22 µM | IC50 (EL4): 19 µM

C[C@@H]1N=C2C[C@@H]3C[C@@H](C3(C)C)[C@]2(C)OC1=O
IC50 [1]: 149 µM | IC50 [2]: > 2000 µM | IC50 [3]: > 2000 µM | IC50 [4]: > 2000 µM | IC50 (MCF7): 154 µM | IC50 (EL4): 145 µM

CC1(C)[C@H]2CC3=NCC(=O)O[C@]3(C)[C@@H]1C2
IC50 [1]: > 300 µM | IC50 [2]: > 2000 µM | IC50 [3]: > 2000 µM | IC50 [4]: > 2000 µM | IC50 (MCF7): > 300 µM | IC50 (EL4): > 300 µM

CC1(C)[C@@H]2CC3=N[C@@H](Cc4ccccc4)C(=O)O[C@@]3(C)[C@H]1C2
IC50 [1]: > 300 µM | IC50 [2]: > 1000 µM | IC50 [3]: > 1000 µM | IC50 [4]: > 1000 µM | IC50 (MCF7): > 300 µM | IC50 (EL4): > 300 µM

CC1(C)[C@H]2CC3=N[C@H](Cc4ccccc4)C(=O)O[C@]3(C)[C@@H]1C2
IC50 [1]: 9.4 µM | IC50 [2]: > 1500 µM | IC50 [3]: > 1500 µM | IC50 [4]: > 1500 µM | IC50 (MCF7): 8.4 µM | IC50 (EL4): 7.7 µM

O=C1O[C@H]2CCc3ccccc3C2=N[C@H]1Cc1c[nH]c2ccccc12
IC50 [1]: 39 µM | IC50 [2]: > 1000 µM | IC50 [3]: > 1000 µM | IC50 [4]: > 1000 µM | IC50 (MCF7): 39 µM | IC50 (EL4): 36 µM

C[C@@]12CCCC[C@H]1CC[C@@H]1OC(=O)[C@H](Cc3ccccc3)N=C12
IC50 [1]: 51 µM | IC50 [2]: > 1700 µM | IC50 [3]: > 1700 µM | IC50 [4]: > 1700 µM | IC50 (MCF7): 53 µM | IC50 (EL4): 50 µM

CC1(C)[C@H]2CC[C@]1(C)[C@H]1OC(=O)CN=C21
IC50 [1]: 145 µM | IC50 [2]: > 900 µM | IC50 [3]: > 900 µM | IC50 [4]: > 900 µM | IC50 (MCF7): 135 µM | IC50 (EL4): 82 µM

C[C@@]12CCCC[C@H]1CC=C(O)C2=O
IC50 [1]: 119 µM | IC50 [2]: > 2000 µM | IC50 [3]: > 2000 µM | IC50 [4]: > 2000 µM | IC50 (MCF7): 119 µM | IC50 (EL4): 114 µM

CC(C)(C)OC(=O)CC[C@H]1N=C2C[C@H]3C[C@H](C3(C)C)[C@@]2(C)OC1=O
IC50 [1]: 55 µM | IC50 [2]: > 1200 µM | IC50 [3]: > 1200 µM | IC50 [4]: > 1200 µM | IC50 (MCF7): 54 µM | IC50 (EL4): 51 µM

C[C@@]12CCCC[C@H]1CC[C@@H]1OC(=O)[C@@H](Cc3ccccc3)N=C12
IC50 [1]: 12 µM | IC50 [2]: > 1200 µM | IC50 [3]: > 1200 µM | IC50 [4]: > 1200 µM | IC50 (MCF7): 12 µM | IC50 (EL4): 12 µM

O=C1O[C@@H]2CCc3ccccc3C2=N[C@H]1Cc1ccccc1
IC50 [1]: 30 µM | IC50 [2]: > 1000 µM | IC50 [3]: > 1000 µM | IC50 [4]: > 1000 µM | IC50 (MCF7): 27 µM | IC50 (EL4): 24 µM

O=C1O[C@@H]2CCc3ccccc3C2=N[C@H]1Cc1c[nH]c2ccccc12
IC50 [1]: 26 µM | IC50 [2]: > 1000 µM | IC50 [3]: > 1000 µM | IC50 [4]: > 1000 µM | IC50 (MCF7): 25 µM | IC50 (EL4): 22 µM
